Laboratory results as given in ChEMBL document CHEMBL1828575, “Design, synthesis and antiproliferative activities of biarylolefins based on polyhydroxylated and carbohydrate scaffolds” (Eur J Med Chem, 2011).

Experiments:
Format in all cases: functional
[1] = system: MDA-MB-231; experiment: Cytotoxicity against human MDA-MB-231 cells assessed as cellular growth at 10 uM after 48 hrs by SRB assay
In short: (§1)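 NCI-60 panel lines grown in RPMI 1640 with 5% FBS and 2 mM L-glutamine. Plated at 5000–40,000 cells/well and preincubated 24 h at 37 °C, 5% CO₂, with time-zero plates fixed in TCA. Compounds, dissolved in DMSO and diluted in medium, were applied for 48 h. Cells were TCA-fixed (10% final for adherent, 16% for suspension) and stained with 0.4% SRB in 1% acetic acid. Dye was solubilised in 10 mM Tris base and read at 515 nm; growth was expressed as a percentage of untreated control.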

[2] = system: EKVX; experiment: Antitumor activity against human EKVX cells after 48 hrs by SRB assay
In short: (§2)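 NCI60 panel in RPMI 1640 with 5% FBS and 2 mM L-glutamine. Cells were plated at 5000–40,000/well by doubling time, held 24 h, then time-zero plates were TCA-fixed. Five concentrations (10-fold or half-log dilutions of DMSO stocks) were applied for 48 h at 37 °C, 5% CO2. Cells were fixed with cold TCA (10% final adherent, 16% suspension) and stained with 0.4% SRB. Bound dye was dissolved in 10 mM Tris and read at 515 nm. GI50, TGI and LC50 were calculated per line.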

[3] = system: RXF 393; experiment: Antitumor activity against human RXF393 cells after 48 hrs by SRB assay; conditions: RXF 393, 48 h; for CC50: read-out: LC50 (the source's name); in short: as §2
[4] = system: OVCAR-3; experiment: Cytotoxicity against human OVCAR3 cells assessed as cellular growth at 10 uM after 48 hrs by SRB assay; in short: as §1
[5] = system: 786-0; experiment: Antitumor activity against human 786-0 cells after 48 hrs by SRB assay; conditions: 786-0, 48 h; in short: as §2
[6] = system: SN12C; experiment: Antitumor activity against human SN12C cells after 48 hrs by SRB assay
In short: (§3)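 NCI60 panel cells grown in RPMI 1640 with 5% FBS and 2 mM L-glutamine, plated at 5000–40,000 cells/well and preincubated 24 h at 37 °C, 5% CO₂. Compound was added from DMSO at five concentrations, 10-fold or 1/2 log dilutions, then incubated 48 h.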

[7] = system: SF-539; experiment: Cytotoxicity against human SF539 cells assessed as cellular growth at 10 uM after 48 hrs by SRB assay; in short: as §1
[8] = system: NCI-H322M; experiment: Cytotoxicity against human NCI-H322M cells assessed as cellular growth at 10 uM after 48 hrs by SRB assay; in short: as §1
[9] = system: TK-10; experiment: Antitumor activity against human TK10 cells after 48 hrs by SRB assay; conditions: TK-10, 48 h; in short: as §3
[10] = system: CAKI-1; experiment: Antitumor activity against human Caki1 cells after 48 hrs by SRB assay; conditions: CAKI-1, 48 h; in short: as §2
[11] = Antitumor activity against human Hs 578T cells after 48 hrs by SRB assay; conditions: for CC50: read-out: LC50 (the source's name); in short: as §2
[12] = system: SNB-75; experiment: Cytotoxicity against human SNB75 cells assessed as cellular growth at 10 uM after 48 hrs by SRB assay; in short: as §1
[13] = system: 786-0; experiment: Cytotoxicity against human 786-0 cells assessed as cellular growth at 10 uM after 48 hrs by SRB assay
In short: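 NCI60 single-dose screen of cells in RPMI 1640 with 5% FBS and 2 mM L-glutamine, preincubated 24 h at 37 °C, 5% CO₂. Cells were then exposed 48 h to compound added from DMSO stock. TCA-fixed, stained with 0.4% SRB in 1% acetic acid, dye solubilised in 10 mM Tris base and read at 515 nm. Growth is given as percent of untreated control.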

[14] = system: U-251; experiment: Cytotoxicity against human U251 cells assessed as cellular growth at 10 uM after 48 hrs by SRB assay; in short: as §1
[15] = system: SF-295; experiment: Antitumor activity against human SF295 cells after 48 hrs by SRB assay; conditions: SF-295, 48 h; in short: as §2
[16] = system: MCF7; experiment: Antitumor activity against human MCF7 cells after 48 hrs by SRB assay; conditions: MCF7, 48 h; in short: as §2
[17] = system: SF-539; experiment: Antitumor activity against human SF539 cells after 48 hrs by SRB assay; conditions: SF-539, 48 h; for CC50: read-out: LC50 (the source's name); in short: as §3
[18] = system: Malme-3M; experiment: Antitumor activity against human MALME-3M cells after 48 hrs by SRB assay; in short: as §2
[19] = system: MDA-MB-231; experiment: Antitumor activity against human MDA-MB-231 cells after 48 hrs by SRB assay; conditions: MDA-MB-231, 48 h; for CC50: read-out: LC50 (the source's name); in short: as §2
[20] = system: TK-10; experiment: Cytotoxicity against human TK10 cells assessed as cellular growth at 10 uM after 48 hrs by SRB assay; in short: as §1
[21] = system: NCI-H322M; experiment: Antitumor activity against human NCI-H322M cells after 48 hrs by SRB assay; in short: as §2
[22] = system: SNB-19; experiment: Antitumor activity against human SNB19 cells after 48 hrs by SRB assay; conditions: SNB-19, 48 h; for CC50: read-out: LC50 (the source's name); in short: as §3
[23] = system: SNB-19; experiment: Cytotoxicity against human SNB19 cells assessed as cellular growth at 10 uM after 48 hrs by SRB assay; in short: as §1
[24] = system: OVCAR-5; experiment: Cytotoxicity against human OVCAR5 cells assessed as cellular growth at 10 uM after 48 hrs by SRB assay; in short: as §1
[25] = read-out: LC50 (the source's name)
[26] = read-out: pLC50 (the source's name) (converted)

COc1ccc(/C(=C2\O[C@@H]([C@H]3COC(C)(C)O3)[C@H]3OC(C)(C)O[C@@H]23)c2cc(OC)c(OC)c(OC)c2)cc1O
Activity [1]: 54.45%
GI50 ([2]; read-out: GI50): 37.4 µM
CC50 [2, 25]: > 100 µM
TGI ([2]; read-out: TGI): > 100 µM
GI50 ([2]; read-out: pGI50 (converted)): 37.2 µM
CC50 [2, 26]: > 100 µM
TGI ([2]; read-out: pTGI): > 100 µM
GI50 [3]: 2.54 µM
TGI [3]: 5.99 µM
CC50 [3]: 32.6 µM
Activity [4]: 58.27%
GI50 [5]: 2.3 µM
LC50 [5]: 8.6 µM
TGI [5]: 4.47 µM
CC50 [6, 25]: > 100 µM
TGI ([6]; read-out: TGI): > 100 µM
GI50 ([6]; read-out: pGI50 (converted)): 8.91 µM
CC50 [6, 26]: > 100 µM
TGI ([6]; read-out: pTGI): > 100 µM
Activity [7]: 21.53%
Activity [8]: 91.51%
GI50 ([9]; read-out: GI50): 3.66 µM
CC50 [9, 25]: > 100 µM
TGI ([9]; read-out: TGI): 86.3 µM
GI50 ([9]; read-out: pGI50 (converted)): 36.3 µM
CC50 [9, 26]: > 100 µM
TGI ([9]; read-out: pTGI (converted)): 87.1 µM
GI50 ([10]; read-out: GI50): 14.6 µM
CC50 [10, 25]: > 100 µM
TGI ([10]; read-out: TGI): 42.2 µM
GI50 ([10]; read-out: pGI50 (converted)): 14.8 µM
CC50 [10, 26]: > 100 µM
TGI ([10]; read-out: pTGI (converted)): 42.7 µM
GI50 [11]: 4.44 µM
TGI [11]: 53.4 µM
CC50 [11]: > 100 µM
Activity [12]: 24.26%
Activity [13]: 86.28%
Activity [14]: 61.19%
CC50 [15, 25]: > 100 µM
TGI ([15]; read-out: TGI): 43.8 µM
GI50 ([15]; read-out: pGI50 (converted)): 18.6 µM
CC50 [15, 26]: > 100 µM
TGI ([15]; read-out: pTGI (converted)): 43.7 µM
GI50 ([16]; read-out: GI50): 1.23 µM
CC50 [16, 25]: > 100 µM
TGI ([16]; read-out: TGI): > 100 µM
GI50 ([16]; read-out: pGI50 (converted)): 12.3 µM
CC50 [16, 26]: > 100 µM
TGI ([16]; read-out: pTGI (converted)): > 100 µM
GI50 [17]: 3.15 µM
TGI [17]: 8.75 µM
CC50 [17]: 86 µM
GI50 [18]: 2.07 µM
LC50 (concentration killing 50% of cells present at time zero) [18]: > 100 µM
TGI [18]: 5.59 µM
GI50 [19]: 6.28 µM
TGI [19]: 69.7 µM
CC50 [19]: > 100 µM
Activity [20]: 116.76%
GI50 ([21]; read-out: GI50): 9.6 µM
CC50 [21, 25]: > 100 µM
TGI ([21]; read-out: TGI): > 100 µM
GI50 ([21]; read-out: pGI50 (converted)): 9.55 µM
CC50 [21, 26]: > 100 µM
TGI ([21]; read-out: pTGI): > 100 µM
GI50 [22]: 2.49 µM
TGI [22]: 6.08 µM
CC50 [22]: > 100 µM
Activity [23]: 27.56%
Activity [24]: 92.89%

COc1ccc(/C(=C2/O[C@@H]([C@H]3COC(C)(C)O3)[C@H]3OC(C)(C)O[C@@H]23)c2cc(OC)c(OC)c(OC)c2)cc1O
Activity [1]: 43.9%
GI50 ([2]; read-out: GI50): 5.57 µM
CC50 [2, 25]: > 100 µM
TGI ([2]; read-out: TGI): > 100 µM
GI50 ([2]; read-out: pGI50 (converted)): 56.2 µM
CC50 [2, 26]: > 100 µM
TGI ([2]; read-out: pTGI): > 100 µM
GI50 [3]: 2.12 µM
TGI [3]: 5.89 µM
CC50 [3]: 29.8 µM
Activity [4]: 48%
GI50 [5]: 21.2 µM
LC50 [5]: > 100 µM
TGI [5]: 60.6 µM
GI50 ([6]; read-out: GI50): 5.82 µM
CC50 [6, 25]: > 100 µM
TGI ([6]; read-out: TGI): > 100 µM
GI50 ([6]; read-out: pGI50 (converted)): 5.62 µM
CC50 [6, 26]: > 100 µM
TGI ([6]; read-out: pTGI): > 100 µM
Activity [7]: 9.85%
Activity [8]: 34.81%
GI50 ([9]; read-out: GI50): 2.94 µM
CC50 [9, 25]: > 100 µM
TGI ([9]; read-out: TGI): 81.4 µM
GI50 ([9]; read-out: pGI50 (converted)): 23.4 µM
CC50 [9, 26]: > 100 µM
TGI ([9]; read-out: pTGI (converted)): 61.7 µM
GI50 ([10]; read-out: GI50): 3.73 µM
CC50 [10, 25]: 29.8 µM
TGI ([10]; read-out: TGI): > 100 µM
GI50 ([10]; read-out: pGI50 (converted)): 37.2 µM
CC50 [10, 26]: > 100 µM
TGI ([10]; read-out: pTGI (converted)): > 100 µM
GI50 [11]: 2.83 µM
TGI [11]: 7.88 µM
CC50 [11]: > 100 µM
Activity [12]: 6.11%
Activity [13]: 100.71%
Activity [14]: 46.2%
GI50 ([15]; read-out: GI50): 7 µM
CC50 [15, 25]: > 100 µM
TGI ([15]; read-out: TGI): 37.3 µM
GI50 ([15]; read-out: pGI50 (converted)): 6.92 µM
CC50 [15, 26]: > 100 µM
TGI ([15]; read-out: pTGI (converted)): 23.4 µM
GI50 ([16]; read-out: GI50): 3.76 µM
CC50 [16, 25]: > 100 µM
TGI ([16]; read-out: TGI): > 100 µM
GI50 ([16]; read-out: pGI50 (converted)): 3.8 µM
CC50 [16, 26]: > 100 µM
TGI ([16]; read-out: pTGI (converted)): > 100 µM
GI50 [17]: 2.59 µM
TGI [17]: 6.63 µM
CC50 [17]: > 100 µM
GI50 [18]: 5.46 µM
LC50 (concentration killing 50% of cells present at time zero) [18]: > 100 µM
TGI [18]: > 100 µM
GI50 [19]: 4.58 µM
TGI [19]: 30.7 µM
CC50 [19]: > 100 µM
Activity [20]: 109.18%
GI50 ([21]; read-out: GI50): 6.58 µM
CC50 [21, 25]: > 100 µM
TGI ([21]; read-out: TGI): > 100 µM
GI50 ([21]; read-out: pGI50 (converted)): 6.61 µM
CC50 [21, 26]: > 100 µM
TGI ([21]; read-out: pTGI): > 100 µM
GI50 [22]: 4.28 µM
TGI [22]: > 100 µM
CC50 [22]: > 100 µM
Activity [23]: 47.41%
Activity [24]: 95.38%
